Test [1] in a line: IC50 ratio measured as the IC50 values of GPI to that of MVD. The class given is functional.
In test [2] the target is Opioid receptors; mu & delta (Rattus norvegicus) (UniProt P33533+P33535). Briefly: Relative binding affinity for mu and delta opioid receptors. It is filed as protein assay.
The species entered for test [3] is Cavia porcellus. Briefly: In vitro inhibitory concentration against electrically induced contraction of guinea pig ileum (GPI). The class given is functional. In a few lines:
(§1)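 Electrically stimulated isolated tissue: longitudinal muscle strips of Hartley guinea pig ileum (250-300 g) for GPI, vas deferens of male ddY mouse (25-35 g) for MVD. IC50 read from log dose-response curves of contraction inhibition.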

The species named for test [4] is Mus musculus. Briefly: In vitro inhibitory concentration against electrically induced contraction of mouse vas deferens (MVD). It is filed as functional. In a few lines:
as §1

Test [5] deals with Delta-type opioid receptor (Rattus norvegicus, UniProt P33533). Briefly: Inhibition of [3H]-DADLE binding to rat brain delta receptor. A digest of the protocol:
(§2)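 Crude rat brain synaptosomal fraction (600 μg protein/mL) in 50 mM Tris-HCl pH 7.4 with BSA, bacitracin, bestatin and soybean trypsin inhibitor. Radioligand [3H]DAGO (μ) or [3H]DADLE (δ) at 2 nM. The δ assay also held 2.6 μM [Nα-MePhe3,D-Pro4]morphiceptin to block μ sites. Nonspecific binding with 1 μM unlabeled ligand. Incubated 60 min at 25 °C, filtered on PEI-soaked GF/B, counted by scintillation. Ki from IC50 by Cheng-Prusoff; mean of three.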

The target of test [6] is Mu-type opioid receptor (Cavia porcellus) (UniProt P97266). Briefly: Ratio of antagonistic activity against mu receptors in guinea pig ileum in presence and absence of mu agonist DAGO. It is filed as functional, tissue-based. In a few lines:
(§3)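 Agonist log dose-response curves were run with and without a fixed antagonist level. Ke was derived from the ratio of the IC50 values.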

For test [7] the target is unchanged. Briefly: Ratio of antagonistic activity against mu receptors in guinea pig ileum in presence and absence of mu agonist dermorphin. The class given is functional, tissue-based. In a few lines: as §3
Test [8] addresses Mu-type opioid receptor (Rattus norvegicus, UniProt P33535). Briefly: Inhibition of [3H]DAGO binding to rat brain Opioid receptor mu 1. A digest of the protocol:
as §2

The target of test [9] is Delta-type opioid receptor (Mus musculus) (UniProt P32300). Briefly: Ratio of antagonistic activity against delta receptors in mouse vas deferens in presence and absence of delta agonist DADLE. The class given is functional. In a few lines: as §3
Test [10] shares this target. Briefly: Ratio of antagonistic activity against delta receptors in mouse vas deferens in presence and absence of delta agonist DL-II. It is filed as functional. In a few lines:
as §3

Test [11] has the same target. Briefly: Ratio of antagonistic activity against delta receptors in mouse vas deferens in presence and absence of delta agonist DPDPE. The class given is functional. A digest of the protocol:
as §3

Test [12] shares this target. Briefly: Ratio of antagonistic activity against delta receptors in mouse vas deferens in presence and absence of delta agonist deltorphin. It is filed as functional. A digest of the protocol:
as §3

For test [13] the target is unchanged. Briefly: Ratio of antagonistic activity against delta receptors in mouse vas deferens in presence and absence of delta agonist leu-enkephalin. It is filed as functional. A digest of the protocol:
as §3

Starred links: 1 amine or outer side, 2 acyl side, 3 side chain; linkers in the order of their positions; H or OH if unused. Non-standard residues stand in square brackets, D forms with d. Residues, ends and D or L forms follow the SMILES beside them. X1 = CSCC[C@H](CN([C@@H](Cc1ccccc1)C(=O)[*:2])[*:1])N[*:3]; Tle = CC(C)(C)[C@H](N)C(=O)O; NBuGly = CCCCNCC(=O)O

Mu-type opioid receptor, sequence (P33535 whole entry): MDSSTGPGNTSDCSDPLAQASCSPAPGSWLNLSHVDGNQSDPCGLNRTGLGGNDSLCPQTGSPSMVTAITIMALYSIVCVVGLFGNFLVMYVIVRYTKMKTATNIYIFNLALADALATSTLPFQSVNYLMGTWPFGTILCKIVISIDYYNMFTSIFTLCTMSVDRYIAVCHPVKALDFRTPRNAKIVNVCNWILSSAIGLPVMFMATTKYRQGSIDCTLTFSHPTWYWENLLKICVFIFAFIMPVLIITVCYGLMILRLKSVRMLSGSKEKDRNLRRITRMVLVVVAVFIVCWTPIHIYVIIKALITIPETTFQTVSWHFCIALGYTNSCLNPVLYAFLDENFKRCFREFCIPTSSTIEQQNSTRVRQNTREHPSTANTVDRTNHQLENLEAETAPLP
Delta-type opioid receptor, sequence (P33533 whole entry): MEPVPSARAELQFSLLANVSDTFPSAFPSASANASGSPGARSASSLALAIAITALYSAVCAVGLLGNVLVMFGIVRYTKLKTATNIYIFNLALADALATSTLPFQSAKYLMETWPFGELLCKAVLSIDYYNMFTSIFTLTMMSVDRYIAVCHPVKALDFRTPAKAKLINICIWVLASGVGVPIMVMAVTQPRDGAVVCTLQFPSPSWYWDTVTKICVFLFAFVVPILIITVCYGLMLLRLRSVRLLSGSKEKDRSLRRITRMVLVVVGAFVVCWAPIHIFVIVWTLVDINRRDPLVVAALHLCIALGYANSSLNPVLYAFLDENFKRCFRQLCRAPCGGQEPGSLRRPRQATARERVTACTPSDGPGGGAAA
Opioid receptors; mu & delta (Rattus norvegicus), sequence (P33533 whole entry, looked up): as the sequence (P33533 whole entry) above
Opioid receptors; mu & delta (Rattus norvegicus), sequence (P33535 whole entry, looked up): as the sequence (P33535 whole entry) above
Delta-type opioid receptor (Mus musculus), sequence (P32300 whole entry): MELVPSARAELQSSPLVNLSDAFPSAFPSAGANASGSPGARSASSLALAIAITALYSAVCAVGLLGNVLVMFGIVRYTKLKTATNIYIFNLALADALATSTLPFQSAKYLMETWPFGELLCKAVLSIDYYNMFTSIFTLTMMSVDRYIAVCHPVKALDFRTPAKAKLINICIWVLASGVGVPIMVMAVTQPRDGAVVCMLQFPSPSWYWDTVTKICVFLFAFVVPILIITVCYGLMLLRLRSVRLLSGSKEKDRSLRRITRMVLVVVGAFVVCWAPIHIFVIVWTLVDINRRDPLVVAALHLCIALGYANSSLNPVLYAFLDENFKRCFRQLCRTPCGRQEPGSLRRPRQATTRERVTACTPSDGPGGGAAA
Mu-type opioid receptor (Cavia porcellus), sequence (P97266 whole entry): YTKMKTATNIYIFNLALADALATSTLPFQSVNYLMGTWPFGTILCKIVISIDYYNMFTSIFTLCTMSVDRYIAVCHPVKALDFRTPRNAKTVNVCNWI

As for `CC[C@H](C)N(CC(=O)N[C@@H](CC(=O)O)C(N)=O)C(=O)[C@H](CC(C)C)NC(=O)[C@H](Cc1c[nH]cn1)NC(=O)[C@H](Cc1ccccc1)NC(=O)[C@@H](CCSC)NC(=O)[C@@H](N)Cc1ccc(O)cc1` (stereo in doubt; 6b) [listing 1 of 2 here], in test [1], the Ratio was found to be 844. In addition, the Ki ratio in [2] was found to be 9690.
By IC50 is commonly meant the point on the concentration scale where inhibition reaches its midpoint. Read a low IC50 as greater potency in that assay. The Ki is a measure of affinity in units of concentration, obtained from inhibition or displacement. A low value points to tighter binding. Take `CSCC[C@@H](NC(=O)[C@@H](N)Cc1ccc(O)cc1)C(=O)N[C@@H](Cc1ccccc1)C(=O)N[C@@H](Cc1c[nH]cn1)C(=O)N[C@@H](CC(C)C)C(=O)N(CC(=O)N[C@@H](CC(=O)O)C(N)=O)CC(C)C`: the IC50 in test [3] (Cavia porcellus, Ileum) was determined as 3870 nM; in test [4] (Mus musculus) it was 2.36 nM. For the same molecule, the Ki in test [5] turned out to be 0.85 nM; in test [8], 58 nM. Further, the values for the Ke in test [6] and in test [7] were 138 nM and 165 nM, respectively. In test [1], the Ratio was 1640. Further, in test [2], the Ki ratio came out at 68.
On to `CC[C@H](C)N(CC(=O)N[C@@H](CC(=O)O)C(N)=O)C(=O)[C@H](CC(C)C)NC(=O)[C@H](Cc1c[nH]cn1)NC(=O)[C@H](Cc1ccccc1)NC(=O)[C@@H](CCSC)NC(=O)[C@@H](N)Cc1ccc(O)cc1` (stereo in doubt; 6a) [listing 1 of 2 here], for which the IC50 in test [3] was determined as 684 nM; in [4] it was 0.88 nM. Moreover, the Ki in test [5] worked out at 0.1 nM; in [8], 856 nM.
For the molecule `CCCCN(CC(=O)N[C@@H](CC(=O)O)C(N)=O)C(=O)[C@@H](NC(=O)[C@H](Cc1c[nH]cn1)NC(=O)[C@H](Cc1ccccc1)NC[C@@H](CCSC)NC(=O)[C@@H](N)Cc1ccc(O)cc1)C(C)(C)C` (H-[X1](Tyr)H[Tle][NBuGly]D-NH2), the IC50 is 995 nM in [3] (Cavia porcellus, Ileum) and 42 nM in test [4] (Mus musculus). Besides, the Ratio in test [1] was found to be 23. Also, the Ki ratio in [2] was determined as 61.
With `CCCCN(CC(=O)N[C@@H](CC(=O)O)C(N)=O)C(=O)[C@H](CC(C)C)NC(=O)[C@H](Cc1c[nH]cn1)NC(=O)[C@H](Cc1ccccc1)NC(=O)[C@@H](CCSC)NC(=O)[C@@H](N)Cc1ccc(O)cc1`, the IC50 in [3] (Cavia porcellus, Ileum) stood at 578 nM; in [4] (Mus musculus), 0.56 nM. In addition, the inhibitory constant (Ki) came out at 0.04 nM in [5] and 820 nM in test [8]. In test [1], the Ratio came to 1030. Besides, the Ki ratio in test [2] was 18200.
With `CSCC[C@H](NC(=O)[C@H](CC(C)C)NC(=O)[C@H](Cc1cnc[nH]1)NC(=O)[C@H](Cc1ccccc1)NC(=O)[C@@H](CCSC)NC(=O)[C@@H](N)Cc1ccc(O)cc1)C(=O)N[C@@H](CC(=O)O)C(N)=O` (H-Y[dM]FHLMD-NH2), the IC50 in test [3] (Cavia porcellus, Ileum) was 632 nM; in test [4] (Mus musculus), 0.93 nM. For the same molecule, the figures for the Ki in [5] and in [8] were 0.19 nM and 219 nM, respectively.
As for `CC[C@H](C)N(CC(=O)N[C@@H](CC(=O)O)C(N)=O)C(=O)[C@H](CC(C)C)NC(=O)[C@H](Cc1c[nH]cn1)NC(=O)[C@H](Cc1ccccc1)NC(=O)[C@@H](CCSC)NC(=O)[C@@H](N)Cc1ccc(O)cc1` (stereo in doubt; 6b) [listing 2 of 2 here], the IC50 was found to be 642 nM in test [3] (Cavia porcellus, Ileum) and 0.76 nM in test [4] (Mus musculus). Besides, the Ki in test [5] worked out at 0.09 nM; in [8], 798 nM.
Consider `CCCCN(CC(=O)N[C@@H](CC(=O)O)C(N)=O)C(=O)[C@@H](NC(=O)[C@H](Cc1c[nH]cn1)NC(=O)[C@H](Cc1ccccc1)NC(=O)[C@@H](CCSC)NC(=O)[C@@H](N)Cc1ccc(O)cc1)C(C)(C)C`, for which the concentration for half-maximal inhibition (IC50) in test [3] (Cavia porcellus, Ileum) amounted to 1680 nM; in test [4] (Mus musculus), 1910 nM. Besides, the inhibitory constant (Ki) in test [5] is 12.4 nM; in test [8], 152 nM. The values for the Ke in [6] and in test [7] were 520 nM and 554 nM, respectively. For the same molecule, the Ratio in test [1] amounted to 0.9. Besides, the Ki ratio in test [2] is 12.
`CC[C@H](C)N(CC(=O)N[C@@H](CC(=O)O)C(N)=O)C(=O)[C@H](CC(C)C)NC(=O)[C@H](Cc1c[nH]cn1)NC(=O)[C@H](Cc1ccccc1)NC(=O)[C@@H](CCSC)NC(=O)[C@@H](N)Cc1ccc(O)cc1` (stereo in doubt; 6a) [listing 2 of 2 here]: the Ratio in test [1] came out at 777. The Ki ratio in [2] was 8730.
For `Oc1ccc2c3c1O[C@H]1c4[nH]c5ccccc5c4C[C@@]4(O)[C@@H](C2)N(CC2CC2)CC[C@]314`, the Ke in [6] is 52.2 nM; in test [7], 151 nM; in [9], 0.67 nM; in test [10], 0.67 nM; in test [11], 0.65 nM; in test [12], 0.65 nM. Besides, the Ke in test [13] turned out to be 0.94 nM.
As for `CCCCN(CC(=O)N[C@@H](CC(=O)O)C(N)=O)C(=O)[C@H](CC(C)C)NC(=O)[C@H](Cc1cnc[nH]1)NC(=O)[C@H](Cc1ccccc1)NC[C@@H](CCSC)NC(=O)[C@@H](N)Cc1ccc(O)cc1` (H-[X1](Tyr)HL[NBuGly]D-NH2), the Ki in test [5] stood at 1.89 nM; in [8], 143 nM.
On to `CSCC[C@@H](NC(=O)[C@@H](N)Cc1ccc(O)cc1)C(=O)N[C@@H](Cc1ccccc1)C(=O)N[C@@H](Cc1c[nH]cn1)C(=O)N[C@@H](CC(C)C)C(=O)N[C@H](C(=O)N[C@@H](CC(=O)O)C(N)=O)C(C)(C)C`, for which the IC50 turned out to be 325 nM in [3] (Cavia porcellus, Ileum) and 1.28 nM in test [4] (Mus musculus). The inhibition constant Ki was determined as 0.46 nM in [5] and 271 nM in [8]. The Ratio in test [1] worked out at 254. In test [2], the Ki ratio amounted to 589.
As for `CCCCN(CC(=O)N[C@@H](CC(=O)O)C(N)=O)C(=O)[C@@H](NC(=O)[C@H](Cc1cnc[nH]1)NC(=O)[C@H](Cc1ccccc1)NC[C@@H](CCSC)NC(=O)[C@@H](N)Cc1ccc(O)cc1)C(C)(C)C` (H-[X1](Tyr)H[Tle][NBuGly]D-NH2), the inhibition constant (Ki) in test [5] was determined as 2.56 nM; in test [8] it was 157 nM.
As for `CCCCN(CC(=O)N[C@@H](CC(=O)O)C(N)=O)C(=O)[C@H](CC(C)C)NC(=O)[C@H](Cc1c[nH]cn1)NC(=O)[C@H](Cc1ccccc1)NC[C@@H](CCSC)NC(=O)[C@@H](N)Cc1ccc(O)cc1` (H-[X1](Tyr)HL[NBuGly]D-NH2), the IC50 in [3] (Cavia porcellus, Ileum) stood at 422 nM; in [4] (Mus musculus) it was 26 nM. The Ratio in [1] is 16. Moreover, the Ki ratio in test [2] worked out at 76.
As for `CSCC[C@H](NC(=O)[C@H](C)NC(=O)[C@H](Cc1c[nH]cn1)NC(=O)[C@H](Cc1ccccc1)NC(=O)[C@@H](CCSC)NC(=O)[C@@H](N)Cc1ccc(O)cc1)C(=O)N[C@@H](CC(=O)O)C(N)=O`, the IC50 in [3] (Cavia porcellus, Ileum) turned out to be 216 nM; in test [4] (Mus musculus) it was 406 nM. The inhibition constant Ki turned out to be 1.71 nM in test [5] and 133 nM in test [8]. Moreover, the Ke in test [9] stood at 598 nM; in [12], 632 nM; in test [13], 721 nM. In addition, the Ratio in [1] came to 0.5. Also, the Ki ratio in test [2] was determined as 78.
For the molecule `CSCC[C@H](NC(=O)[C@@H](NC(=O)[C@H](Cc1c[nH]cn1)NC(=O)[C@H](Cc1ccccc1)NC(=O)[C@@H](CCSC)NC(=O)[C@@H](N)Cc1ccc(O)cc1)C(C)(C)C)C(=O)N[C@@H](CC(=O)O)C(N)=O`, the IC50 in [3] (Cavia porcellus, Ileum) stood at 1200 nM; in test [4] (Mus musculus) it was 2430 nM. The Ki in test [5] turned out to be 9.45 nM; in [8], 382 nM. For the same molecule, the Ke stood at 15.8 nM in test [9]; 17.2 nM in test [10]; 311 nM in [11]; 16.1 nM in test [12]; 18.4 nM in test [13]. For the same molecule, the Ratio in test [1] was found to be 0.5. Moreover, the Ki ratio in test [2] was 40.

The values are drawn from ChEMBL document CHEMBL1128603, “Novel deltorphin heptapeptide analogs with potent delta agonist, delta antagonist, or mixed mu antagonist/delta agonist properties” (J Med Chem, 1995).
